# High-throughput results as filed in PubChem BioAssay.
# Statin myotox sup – suppressors of simvastatin-induced myotoxicity in C2C12 myotubes | rescue of ATP level, % at 7.49 µM | hit rate 0.78% among 330,000 | ATP luminescence, 48 h; scaled: DMSO 0, geranylgeraniol control 100;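 active means mean ATP rescue above about 67%, or every replicate alone reaching that limit, limit read from the data, passing the limit was not always enough; inconclusive means no clear call, values can overlap the other calls; inactive means mean under the limit and some replicate under it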;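 further: myotubes were challenged with 10 µM simvastatin during compound exposure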
# SR-BI uptake up – enhances SR-BI lipid uptake from DiI-HDL. CHO ldlA[mSR-BI] cells, DiI-HDL uptake fluorescence, 3 h; 100 = double the neutral-control signal. activation, % at 12.5 µM. hit rate 0.096% among 320,000;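 active means mean replicate activation of at least 60% and every replicate at or above 60%; inconclusive means mean or all-replicate condition met, but not both; inactive means mean below 60% and not all replicates reaching 60%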
#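 Assay system: LDL receptor-deficient CHO ldlA cells overexpressing murine SR-BI / Medium: BSA-supplemented, HEPES-buffered Ham's F12, pH 7.4 / Probe or stimulus: DiI-labelled HDL at 10 µg/mL final / Timing: compound with DiI-HDL co-incubation, 3 h at 37 °C / Technique: bottom-read cell fluorescence after medium removal, ex 550/em 595 nm / Measure: HDL uptake via cellular fluorescence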
# Vif inh – inhibitors of HIV Vif; HEK293T cells, Vif self-association by quenched fluorescence, imaging, 24 h; inhibition, % at 7.49 µM; hit rate 0.35% among 340,000; AID 602346; in the data active means inhibition above about 50%, passing the limit was not always enough; inconclusive means no clear call, values can overlap the other calls; inactive means below about 31%
# SR-BI HDL uptake – mouse SR-BI HDL lipid transfer inhibition; ldlA[mSR-BI] CHO cells, DiI-HDL uptake fluorescence, 3 h; Q61009; hit rate 0.96% among 320,000; inhibition, % at 12.5 µM;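 active means mean replicate inhibition of at least 70% and a set share of replicates each scoring 70 or more; inconclusive means meets just one of the two criteria; inactive means fails both criteria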
# Target sequence (Q61009 whole entry, looked up): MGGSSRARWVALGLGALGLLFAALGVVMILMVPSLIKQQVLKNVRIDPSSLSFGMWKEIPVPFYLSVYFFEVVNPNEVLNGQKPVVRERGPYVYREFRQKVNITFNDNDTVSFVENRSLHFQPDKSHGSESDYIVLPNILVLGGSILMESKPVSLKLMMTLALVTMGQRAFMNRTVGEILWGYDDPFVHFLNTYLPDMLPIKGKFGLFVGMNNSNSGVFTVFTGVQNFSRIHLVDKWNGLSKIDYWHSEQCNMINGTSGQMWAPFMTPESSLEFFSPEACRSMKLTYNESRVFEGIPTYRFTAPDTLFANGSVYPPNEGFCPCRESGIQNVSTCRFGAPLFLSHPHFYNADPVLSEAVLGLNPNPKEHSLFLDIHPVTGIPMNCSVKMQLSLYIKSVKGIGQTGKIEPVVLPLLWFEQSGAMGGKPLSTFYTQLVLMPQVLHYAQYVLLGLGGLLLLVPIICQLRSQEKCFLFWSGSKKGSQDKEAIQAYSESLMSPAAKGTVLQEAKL
# Numbers stand for hits; 0 = inactive; ? = inconclusive; - = not tested or not shown; + = active, no number. Rows were chosen to be rich in hits. Some 1.7% of all compounds tested hit in one or more screens of this group.
SMILES,Statin myotox sup,SR-BI uptake up,Vif inh,SR-BI HDL uptake
COCC#Cc1cnc2c(c1)C(=O)N([C@H](C)CO)C[C@@H](C)[C@@H](CN(C)S(C)(=O)=O)O2,0,-,-,-
C[C@H](NC(=O)C[C@H]1C[C@@H]2c3cc(NC(=O)Cc4ccncc4)ccc3O[C@@H]2[C@@H](CO)O1)c1ccccc1,0,-,-,-
CCN(CC)c1ccc2cc(C(N)=O)c(=N)oc2c1,-,0,0,0
CN1CCc2c(sc3c2C(=O)NC(c2cccs2)N3)C1 (configuration not stated),0,0,79.8,0
O=S(=O)(c1cccc(-c2csc(N/N=C/c3ccco3)n2)c1)N1CCOCC1,-,0,0,71.9
C#CCOCCOCCOCCNc1nc(N2CCN(C(=O)CCCCCCCCCCNC(=O)Cn3cc(C[C@@H](C)O)nn3)CC2)nc(N2CCN(C(=O)CCCCCCCCCCNC(=O)[C@@H]([C@H](C)O)n3cc(C)nn3)CC2)n1,106,0,0,0
CCOC(=O)c1ccc(N=C2C(=S)N(c3ccc(C(=O)OCC)cc3)C(=N)N2/N=C/c2ccccc2)cc1,0,0,0,75.7
OC1(C#Cc2c(-c3ccsc3)oc3ccc(N4CCOCC4)cc23)CCCCC1,0,0,0,0
O=C1OCCC1=COCCOC=C1CCOC1=O,0,-,0,-
CN1CCS/C1=C/C=C1/SC(=S)N(Cc2ccccc2)C1=O,-,0,51.6,0
COC(=O)[C@H]1[C@H](CO)[C@H]2Cn3c(ccc(-c4cccnc4)c3=O)[C@H]2N1Cc1ccccc1F,0,-,-,-
COc1cccc(C(=O)NNC(=O)c2ccc3ccccc3c2O)c1,-,0,0,107.5
COCCNC(=O)C[C@H]1CC[C@H]2[C@@H](COC[C@@H](O)CN2Cc2cccc(-c3ccncc3)c2)O1,0,-,-,-
O=C(NNC(=O)c1cc2ccccc2o1)c1ccc(F)cc1,0,0,0,0
CCC(C)(C)C1CCC(NC(=O)c2ccc(S(=O)(=O)N3CCOCC3)cc2)CC1 (configuration not stated),0,66.6,-,0
CC(C)n1ncc2c(C(=O)Nc3cccc(S(=O)(=O)N(C)C)c3)cc(C3CC3)nc21,0,0,0,76
COc1ccccc1N1CCN(C(=O)CCC(=O)N2CCN(c3ccccc3OC)CC2)CC1,0,0,0,70
Cn1c2ccccc2c(=O)c2cc(C#Cc3ccccn3)ccc21,0,0,0,0
CC1Cc2ccccc2N1C(=O)CSc1nnc(Cc2ccccc2)n1CCc1ccccc1 (configuration not stated),113,0,0,0
CC(=O)C1=C(C)NC(SCC(N)=O)=C(C#N)C1c1ccco1 (configuration not stated),0,0,0,0
Cc1ccccc1S(=O)(=O)N1CC[C@@H]2[C@H]1c1cc(-c3ccc(C#N)cc3)ccc1N(C)[C@H]2CO,0,-,-,-
C/C(=N\OC(=O)NC(C)C)c1sc(-c2ccccc2)nc1C,-,0,0,0
CCc1nnc(NC(=O)C2CCCN(c3nc4ccccc4s3)C2)s1 (configuration not stated),0,0,0,0
COC(=O)C[C@@H]1CC[C@@H]2[C@H](COc3ccc(NC(=O)Nc4cc(C)cc(C)c4)cc3C(=O)N2C)O1,0,-,-,-
O=C(C[C@H]1CC[C@H](NC(=O)Nc2ccc3c(c2)OCO3)[C@H](CO)O1)NCc1ccc(Cl)cc1,0,-,-,-
SMILES,Statin myotox sup,SR-BI uptake up,Vif inh,SR-BI HDL uptake
O=C(Nc1ccccc1)c1ccc(Nc2c([N+](=O)[O-])cc([N+](=O)[O-])c3ccccc23)cc1,-,0,0,88
COc1ccccc1C(=O)Nc1ccc2c(c1)C(=O)N(C)[C@H]1CC[C@@H](CC(=O)NCCc3ccncc3)O[C@@H]1CO2,0,-,-,-
COc1ccc(/C(C)=N\Nc2nc(-c3ccccc3)cc(=O)[nH]2)cc1,-,0,0,72.7
O=C(C[C@@H]1C=C[C@H](NC(=O)c2cccnc2)[C@@H](CO)O1)NCCN1CCCCC1,0,-,-,-
Cc1onc(-c2ccccc2Cl)c1C(=O)Nc1nnc(-c2cccc([N+](=O)[O-])c2)s1,0,0,0,0
O=C1C2C3C=CC(C4CC34)C2C(=O)N1/N=C/c1c[nH]c2ccccc12 (configuration not stated),0,0,91,0
NC(=O)NC(=O)CSc1nc(-c2ccccc2)c(-c2ccccc2)n1CC1CCCO1 (configuration not stated),139,0,0,0
COc1ccc(N2Nc3n[nH]c(N)c3N2)cc1,106,0,0,0
Nc1nc(-c2cccnc2)nn1C(=O)CCc1ccccc1,0,0,0,0
O=C(Nc1ccccc1F)NC1CCN(Cc2nnnn2Cc2ccc(F)cc2)CC1,0,0,0,0
COc1ccc(-c2n[nH]c(C)c2-c2cc(OC)ccc2O)cc1,134.0,0,0,0
Cc1cccc(NC(=O)CSc2nc3ccccc3c(=O)n2CC2CCCO2)c1 (configuration not stated),0,0,0,80
Cc1noc(C)c1NC(=O)Nc1ccc2c(c1)C(=O)N([C@@H](C)CO)C[C@H](C)[C@H](CN(C)C)OCCCC[C@H](C)O2,0,-,-,-
O=C(N/N=C\c1c(O)ccc2ccccc12)c1cncc(Br)c1,0,0,0,143
Cn1nc(C(=O)Nc2cc(Cl)ccc2N2CCCC2)c2ccccc2c1=O,0,0,0,93
Cc1ccc(S(=O)(=O)Nc2ccc3c(c2)CC(=O)N([C@@H](C)CO)C[C@@H](C)[C@H](CN(C)Cc2ccc(C(F)(F)F)cc2)O3)cc1,68.7,-,-,-
O=C(CNC(=O)c1ccco1)OCC(=O)c1ccc(Cl)cc1Cl,0,0,0,0
Cc1ccc(S(=O)(=O)CCC(=O)Nc2cccc(Cl)c2)cc1,108,0,0,0
N#Cc1cc2c(nc1SCC(=O)N1CCCCC1)CCCCC2,117,0,0,0
CC(C)c1ccccc1NC(=O)COC(=O)c1cc([N+](=O)[O-])ccc1N1CCOCC1,0,0,0,0
C[C@H]1CN([C@@H](C)CO)S(=O)(=O)c2ccc(Br)cc2O[C@@H]1CN(C)C,0,-,-,-
CCOC(=O)c1sc(NC(=O)CSc2nc3c(cc2C#N)CCCCCC3)c(C#N)c1C,-,0,0,75
Cc1cccc(NC(=O)Nc2ccc3c(c2)C(=O)N(C)[C@H]2CC[C@@H](CC(=O)NCc4ccccc4Cl)O[C@H]2CO3)c1,0,-,-,-
Cc1ccccc1NS(=O)(=O)c1cc(C(=O)Nc2cccc(N(C)S(C)(=O)=O)c2)ccc1C,0,0,0,71.4
CN1CCS/C1=C/C=C1\SC(=S)N(CC(=O)O)C1=O,0,0,0,0
SMILES,Statin myotox sup,SR-BI uptake up,Vif inh,SR-BI HDL uptake
CSc1cccc(NC(=O)/C=C/c2cccc(Cl)c2)c1,-,0,0,75
Cc1cc(/C=C2\NC(=S)N(C)C2=O)ccc1N1CCCC1,0,0,+,0
C/C(=N/Nc1ccc(C(=O)c2c(C)cc3ccccn23)cc1[N+](=O)[O-])c1ccc(O)cc1,-,0,0,101
CCOc1ccc(N2C(=O)/C(=C/c3cccs3)N(CC(=O)OC)C2=S)cc1,-,0,97.5,0
O=C(COC(=O)/C=C/c1cccc(Cl)c1)NCCc1ccc(Cl)cc1Cl,-,83.3,0,0
COc1ccc(N(C(=O)c2ccn[nH]2)C(C(=O)NC(C)(C)C)c2ccc(F)cc2)cc1 (configuration not stated),88,0,0,0
COC(=O)[C@@H]1[C@@H](CO)[C@@H]2Cn3c(ccc(-c4ccccc4)c3=O)[C@@H]2N1C(=O)CC1CC1,0,-,-,-
